Results taken from ChEMBL document CHEMBL4673221, “Furanoflavones pongapin and lanceolatin B blocks the cell cycle and induce senescence in CYP1A1-overexpressing breast cancer cells” (Bioorg Med Chem, 2018).
Active and inactive are the calls of the source. The rule behind the calls is not given here.

What was measured:
Cytochrome P450 1B1 [1] = target: T1, Cytochrome P450 1B1 (Homo sapiens, UniProt Q16678); assay: Inhibition of human CYP1B1 expressed in sacchrosomes using 7-ethoxyresorufin as substrate by fluorescence based assay; type: ADME
T1 sequence (Q16678 whole entry): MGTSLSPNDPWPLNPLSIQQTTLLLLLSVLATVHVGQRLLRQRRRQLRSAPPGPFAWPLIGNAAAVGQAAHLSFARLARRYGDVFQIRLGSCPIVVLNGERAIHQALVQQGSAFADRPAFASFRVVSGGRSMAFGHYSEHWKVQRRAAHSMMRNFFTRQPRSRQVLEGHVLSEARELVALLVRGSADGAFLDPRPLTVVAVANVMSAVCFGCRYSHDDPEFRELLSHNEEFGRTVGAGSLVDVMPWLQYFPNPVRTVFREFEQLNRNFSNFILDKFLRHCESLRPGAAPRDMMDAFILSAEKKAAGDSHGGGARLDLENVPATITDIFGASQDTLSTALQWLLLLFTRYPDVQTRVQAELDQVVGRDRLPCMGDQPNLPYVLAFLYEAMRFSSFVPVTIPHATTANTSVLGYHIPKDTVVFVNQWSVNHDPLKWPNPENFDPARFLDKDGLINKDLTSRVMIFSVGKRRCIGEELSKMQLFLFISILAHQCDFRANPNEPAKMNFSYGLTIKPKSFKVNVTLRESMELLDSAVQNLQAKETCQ
In short: (§1)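 Enzymes were microsomal preparations isolated from recombinant baker's yeast (Sacchrosomes). Compounds were screened at 10 μM for percent inhibition, and IC50 values were also determined. Values are mean ± SD of three independent experiments. Alpha-naphthoflavone served as the positive control.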

Cytochrome P450 1A1 [2] = target: T2, Cytochrome P450 1A1 (Homo sapiens, UniProt P04798); assay: Inhibition of human CYP1A1 expressed in sacchrosomes using 7-ethoxyresorufin as substrate by fluorescence based assay; in short: as §1
T2 sequence (P04798 whole entry): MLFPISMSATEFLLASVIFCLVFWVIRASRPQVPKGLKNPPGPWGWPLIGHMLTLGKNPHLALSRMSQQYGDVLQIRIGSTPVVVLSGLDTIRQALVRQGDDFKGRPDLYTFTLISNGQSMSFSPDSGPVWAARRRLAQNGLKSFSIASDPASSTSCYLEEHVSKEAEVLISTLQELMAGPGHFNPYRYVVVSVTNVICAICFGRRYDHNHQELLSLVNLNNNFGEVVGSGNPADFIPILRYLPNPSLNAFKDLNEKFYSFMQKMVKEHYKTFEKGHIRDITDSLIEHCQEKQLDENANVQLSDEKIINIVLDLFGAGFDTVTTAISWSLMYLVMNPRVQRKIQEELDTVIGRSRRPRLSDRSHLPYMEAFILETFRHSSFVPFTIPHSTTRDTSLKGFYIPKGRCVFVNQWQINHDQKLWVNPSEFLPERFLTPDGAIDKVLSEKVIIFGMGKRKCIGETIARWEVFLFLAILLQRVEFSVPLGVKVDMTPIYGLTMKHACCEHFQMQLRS

Cytochrome P450 1A1 [3] = target: T2, Cytochrome P450 1A1; assay: Inhibition of human CYP1A1 expressed in human HEK293 cells using 7-ethoxyresorufin as substrate preincubated for 30 mins followed by substrate additon and measured after 60 mins by fluorescence based assay; type: cell-based
In short: (§2)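 The assay used live recombinant human HEK293 cells grown in suspension, each cell line expressing a single CYP (CYP1A1 or CYP1B1). Percent inhibition was read at 10 μM, and IC50 values were determined. Values are mean ± SD of three independent experiments. Alpha-naphthoflavone served as the reference inhibitor.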

Cytochrome P450 1B1 [4] = target: T1, Cytochrome P450 1B1; assay: Inhibition of human CYP1B1 expressed in human HEK293 cells using 7-ethoxyresorufin as substrate preincubated for 30 mins followed by substrate additon and measured after 60 mins by fluorescence based assay; type: ADME, cell-based; in short: as §2
CYP1A1 [5] = target: T3, CYP1A1 (Homo sapiens, UniProt P04798); assay: Inhibition of human CYP1A1 expressed in sacchrosomes at 10 uM using 7-ethoxyresorufin as substrate by fluorescence based assay relative to control; conditions: sacchrosomes expressing human CYP1A1, probe 7-ethoxyresorufin; in short: as §1
T3 sequence (P04798 whole entry): T2 sequence (P04798 whole entry)

MCF7 [6] = assay: Cell cycle arrest in human MCF-7 cells over expressing CYP1A1 assessed as down regulation of CyclinD1 after 24 hrs by western blotting assay; type: functional, cell-based
In short: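 Cyclin D1 was detected by Western blot, with β-tubulin as loading control. Untreated cells served as control.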

MCF7 [7] = assay: Induction of cell cycle arrest in human MCF7 over expressing CYP1A cells assessed as accumulation at G0/G1 phase incubated for 24 hrs by PI staining based flow cytometric analysis (Rvb =54.3 %); type: functional
MCF7 [8] = assay: Induction of cell cycle arrest in human MCF7 over expressing CYP1A cells assessed as accumulation at G2/M phase incubated for 24 hrs by PI staining based flow cytometric analysis (reference value: 22.6%); type: functional
MCF7 [9] = assay: Induction of cell cycle arrest in human MCF7 over expressing CYP1A cells assessed as accumulation at S phase incubated for 24 hrs by PI staining based flow cytometric analysis (reference value: 20.1%); type: functional
MCF7 [10] = assay: Antiproliferative activity against human MCF-7 cells overexpressing CYP1A1 assessed as reduction in cell viability; type: functional, cell-based
In short: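 MCF-7 cells transfected with pcDNA3.1/CYP1A1 and selected in G418 (1 mg/mL, then […]) to give the stable MCF7-1A1 line. CYP1A1 expression was confirmed by Western blot and 7-ethoxyresorufin enzyme assay. The line was subcloned repeatedly. The reported value is the EC50 for inhibition of proliferation.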

Cytochrome P450 1A1 [11] = target: T2, Cytochrome P450 1A1; assay: Inhibition of human CYP1A1 expressed in HEK293 cells assessed as reduction in CYP1A1 mediated […] induced-toxicity by measuring EC50 at 3 times of IC50 concentration by MTT assay relative to control; type: cell-based; parameters: scale not given: the % may be the effect or the level left
In short: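 Adherent HEK293 cells transfected with pcDNA3.1/hCYP1A1 were exposed to B[a]P over 0.05–100 µM, with inhibitor at 3x its IC50 from the suspension HEK293-CYP1A1 assay. The EC50 of B[a]P for cell growth inhibition was derived. Cells transfected with empty plasmid were used for comparison. Values are mean and SD of three independent experiments.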

CYP1A1 [12] = target: T3, CYP1A1; assay: Inhibition of human CYP1A1 expressed in human HEK293 cells at 10 uM using 7-ethoxyresorufin as substrate preincubated for 30 mins followed by substrate additon and measured after 60 mins by fluorescence based assay relative to control; type: cell-based; conditions: HEK293 cells expressing human CYP1A1, probe 7-ethoxyresorufin, time 90 min; in short: as §2

Compound	IC50 (Cytochrome P450 1B1 [1]) [µM]	IC50 (Cytochrome P450 1A1 [2]) [µM]	IC50 (Cytochrome P450 1A1 [3]) [µM]	IC50 (Cytochrome P450 1B1 [4]) [µM]	inhibition at 10 µM (CYP1A1 [5]) [%]	Activity (MCF7 [6])	Activity (MCF7 [7]) [%]	Activity (MCF7 [8]) [%]	Activity (MCF7 [9]) [%]	EC50 (MCF7 [10]) [µM]	Activity (Cytochrome P450 1A1 [11]) [%]	inhibition at 1 h, 10 µM (CYP1A1 [12]) [%]
O=c1cc(-c2cccc(O)c2)oc2c1ccc1occc12	3.8	0.69	0.24	1.2								
COc1c(C(=O)/C=C(\O)c2ccc3c(c2)OCO3)ccc2occc12 [OVALITENONE]	0.6	0.28	0.48	1.5								
COc1c(-c2cc(-c3ccccc3)nn2-c2ccccc2[N+](=O)[O-])ccc2occc12					31.6							
O=c1cc(-c2ccccc2)oc2c1ccc1ccccc12 [ALPHA-NAPHTHOFLAVONE]						Active	55.4	20.5	24.1	> 20		
COc1c(-c2cc(-c3ccccc3)n(-c3ccc(C#N)cc3)n2)ccc2occc12	> 20	0.28	0.49	5.7	> 70						91	> 84
O=c1cc(-c2ccc3c(c2)OCO3)oc2c1ccc1occc12 [PONGAGLABRONE]	3.4	8.2	6.4	6.8								
COc1c(-c2cc(-c3ccccc3)nn2-c2ccc(C#N)cc2)ccc2occc12	6.2	6.8	8.6	25.5	> 70							> 84
COc1c(-c2ccccc2)oc2c(ccc3occc32)c1=O [KARANJIN]	4.1	2.7	0.03	0.03								
COc1c(C(=O)/C=C(\O)c2ccccc2)ccc2occc12 [PONGAMOL]	3.9	2.4	4.4	4.5							73	
